Screening results: PubChem BioAssay, several laboratories
FAK inh = FAK kinase inhibitors, primary screen, biochemical; biochemical FAK kinase activity assay; inhibition, %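 (tested at 7 µM)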; 0.84% of 97,000 active; AID 727, 2007; in the data active = inhibition above about 19%;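 note: 0% = DMSO and 100% = reference compound high control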
Target sequence (Q05397 whole entry, looked up): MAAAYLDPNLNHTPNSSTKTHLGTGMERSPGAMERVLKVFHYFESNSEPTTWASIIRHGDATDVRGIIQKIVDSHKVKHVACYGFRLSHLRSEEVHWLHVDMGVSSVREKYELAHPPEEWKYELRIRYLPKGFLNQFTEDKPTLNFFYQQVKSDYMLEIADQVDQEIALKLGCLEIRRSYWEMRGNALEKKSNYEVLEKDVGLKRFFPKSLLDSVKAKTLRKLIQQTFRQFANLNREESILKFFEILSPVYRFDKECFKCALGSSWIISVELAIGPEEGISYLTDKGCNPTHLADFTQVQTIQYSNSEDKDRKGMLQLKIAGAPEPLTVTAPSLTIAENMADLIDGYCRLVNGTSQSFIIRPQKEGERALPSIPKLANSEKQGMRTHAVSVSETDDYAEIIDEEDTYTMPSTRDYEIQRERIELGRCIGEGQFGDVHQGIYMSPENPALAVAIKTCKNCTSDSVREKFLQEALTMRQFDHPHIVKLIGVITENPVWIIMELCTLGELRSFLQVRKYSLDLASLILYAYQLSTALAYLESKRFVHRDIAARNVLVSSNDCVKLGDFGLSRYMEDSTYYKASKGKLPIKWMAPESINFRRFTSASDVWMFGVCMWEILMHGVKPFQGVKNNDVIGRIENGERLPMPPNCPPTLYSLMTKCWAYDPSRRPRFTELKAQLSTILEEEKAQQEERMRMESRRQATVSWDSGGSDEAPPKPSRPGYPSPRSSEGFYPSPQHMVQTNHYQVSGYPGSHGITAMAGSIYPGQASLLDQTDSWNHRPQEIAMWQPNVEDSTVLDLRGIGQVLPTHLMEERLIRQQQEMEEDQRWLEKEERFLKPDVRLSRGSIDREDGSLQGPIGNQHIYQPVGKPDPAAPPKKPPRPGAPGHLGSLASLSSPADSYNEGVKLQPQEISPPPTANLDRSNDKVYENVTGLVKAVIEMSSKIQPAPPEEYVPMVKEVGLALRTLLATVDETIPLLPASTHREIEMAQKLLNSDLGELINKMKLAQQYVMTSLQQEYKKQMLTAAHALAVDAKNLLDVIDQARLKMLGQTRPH
PTK2B oligo ant = antagonists of Pyk2 self-association, primary screen, Q293 cells, FERM NanoBiT luminescence, HTS; Protein-tyrosine kinase 2-beta (Homo sapiens), Q14289; z-score (the deposit names both 25 µM and 10 µM); 0.83% of 99,000 active; hits give low values;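 active = Z-score of -3 or lower, scaled per plate to the spread of control and sample wells; inactive = z-score above -3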;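 note: negative z-score means lost luminescence so less FERM oligomerization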
Calb biofilm kill = clotrimazole potentiators killing Candida biofilms, primary screen, with clotrimazole, Alamar Blue; C. albicans biofilm + clotrimazole; inhibition, % at 6 µM; 0.14% of 85,000 active; AID 834, 2007;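 active = inhibition above 20%; inactive = inhibition below 20%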;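 note: preformed 24 hr biofilms exposed to compound for 48 hr; 0% = biofilm without compound and 100% = blank killed by clotrimazole plus chlorhexidine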
PostGolgi yeast = phenotypic screen on post-Golgi transport, primary screen; post-Golgi transport phenotypic cell assay; 0.9% of 98,000 active; inhibition, % at 10 µM;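 note: yeast cells grown in 1536-well plates; yeast grown about 18 h at 30C before absorbance read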
PostGolgi ctrl = growth inhibition of yeast control strain, primary screen, counter-screen for post-Golgi transport modulator project; efflux-deficient yeast background strain, growth absorbance A615, 16 h; inhibition, % at 10 µM; 5% of 98,000 active; AID 738, 2007
Ecoli tolC = growth inhibitors of E. coli tolC mutant, primary screen, strain BW25113 ΔtolC::kan, 384-well; growth inhibition, % at 10 µM (by protocol); OD615; 2.2% of 65,000 active;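 active = growth inhibition at or above a cutoff equal to the mean over every tested compound plus 3 SD, cut at about 60% in these data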;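 note: growth measured after 20 h incubation at 37 °C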
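Test system: E. coli BW25113 ΔtolC::kan bacteria | Medium: Kanamycin-containing LB broth (50 µg/mL) | Dosing: One dose of 10 µM final | Times: 20 h incubation with compound, 37 °C | Detection: Optical density read at 615 nm | Read-out basis: Percent growth inhibition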
Active calls of the source: *; · = no result given. Most compounds without a hit are left out; they make up all but 6.9% or so of the library. Cut-off read from the data, not from the text of the source, unless noted: active = inhibition above about 30%; inactive = the rest.

SMILES	FAK inh	PTK2B oligo ant	Calb biofilm kill	PostGolgi yeast	PostGolgi ctrl	Ecoli tolC
O=S(=O)(c1ccc(OCC(O)CN2CCN(c3ccccc3O)CC2)cc1)N1CCOCC1 (stereo unspecified)	-8	1.8	7	3	45*	-14
Cc1cc(N/C(=N\S(=O)(=O)c2ccc(Cl)cc2)c2ccc(F)cc2)no1	·	-1.5	·	2	9	4
CCN(C(=O)COC(=O)c1[nH]c(C)c(C(C)=O)c1C)C1CCS(=O)(=O)C1 (stereo unspecified)	3	0.27	8	-9	8	·
CCCCC(=O)Nc1nc2ccc3nc(C)sc3c2s1	3	·	14	1	45*	7
O=C(NCc1ccc2c(c1)OCO2)c1cccc(Cl)c1	·	0.1	9	-2	2	-13
CS(=O)(=O)N(CC(=O)N1CCN(C(c2ccccc2)c2ccccc2)CC1)C1CCCCC1	0	-0.1	9	-4	9	·
Brc1ccccc1-c1nnc(COc2cccc3cccnc23)o1	1	0.29	1	9	33*	·
COc1ccc(/C=C/C(=O)Nc2sc3c(c2C(=O)NCc2cccnc2)CCCC3)cc1	0	-1.4	·	19	52*	·
Cn1c(C(=O)N2CCN(c3nc4ccccc4s3)CC2)cc2sccc21	-3	0.11	7	-9	45*	-7
O=C(CCNS(=O)(=O)c1cccc2nsnc12)NC1CCCc2ccccc21 (stereo unspecified)	·	0.32	3	14	7	11
COc1ccc(C(=O)c2c(C(F)(F)F)oc3c2C(=O)c2ccccc2C3=O)cc1OC	15	-2.4	-5	37*	27	·
O=C(O)CCCC(=O)Nc1cccc(-c2nc3ccccc3[nH]2)c1	8	0.79	-1	2	31*	-6
CCn1c(SCC(=O)Nc2ccc(C(C)=O)cc2)nc2nc3c(cc2c1=O)CCCC3	-10	-1.2	·	-1	11	·
O=C(c1noc2c1CCCC2)N1CCCCC1	·	0.49	·	4	0	-12
CCCSc1nnc(NC(=O)c2nc(SC)ncc2Cl)s1	-2	-0.68	1	3	35*	·
O=C(NCc1ccccc1)c1c(F)c(F)c(F)c(F)c1F	1	0.03	5	4	-8	5
CC(C)(C)NC(=O)C(c1ccco1)N(C(=O)c1ccc(CN2CCOCC2)o1)c1ccccc1 (stereo unspecified)	-1	1.6	2	-2	5	-13
Cc1cc(N2CCN(c3ccccc3Cl)CC2)n2cc(-c3ccccc3)nc2n1	-4	-1.6	·	1	34*	·
O=C(c1ccco1)N1CCN(c2ncnc3c(-c4ccccc4)nsc23)CC1	-2	0.69	5	-8	23	31
CCOc1ccc2nc(N3CCC(C(=O)N4CCN(c5ccccn5)CC4)CC3)sc2c1	·	·	4	6	43*	12
Cc1ccc(C)c(OCC(O)CN2CCC(C)CC2)c1C (stereo unspecified)	-4	0.43	1	-2	7	9
CN(C(=O)c1ccc2c(c1)C(=O)N(CCC1=CCCCC1)C2=O)C1CCCCC1	7	·	·	-1	34*	·
COc1ccc(C2C(C#N)=C(C)NC3=C2C(=O)c2ccccc23)cc1 (stereo unspecified)	2	0.41	2	25	4	9
c1ccc(CSc2nnc(-c3cccs3)n2Cc2ccco2)cc1	7	-2.2	4	·	·	96*
CN1CCN(C(=O)CCn2nc(-c3ccccc3)c3ccccc3c2=O)CC1	2	-0.04	2	-6	8	2
SMILES	FAK inh	PTK2B oligo ant	Calb biofilm kill	PostGolgi yeast	PostGolgi ctrl	Ecoli tolC
COC(Cc1nnc(SC)n1-c1ccccc1)OC	-2	1.1	·	-24	0	·
CCc1cc2c(SCC(=O)c3ccc(Cl)s3)ncnc2s1	3	-0.33	9	-4	36*	·
COc1ccc(S(=O)(=O)N(Cc2ccc(OC)c(OC)c2)Cc2ccco2)cc1	0	-1.9	-5	-9	21	42
CC(CCc1ccco1)NC(=O)Nc1cccc(F)c1 (stereo unspecified)	13	1.3	6	28	5	·
CCS(=O)(=O)n1nc(-c2ccc(Cl)cc2)nc1SC	4	-1.1	6	4	-5	·
NC(=O)c1cccc2c3c([nH]c12)CCCC3	8	1.5	9	7	11	1
COc1ccccc1Nc1nc(-c2cccs2)cs1	5	1.4	8	4	52*	25
COCCn1c(=S)[nH]c2cc(C(=O)N3CCc4ccccc43)ccc2c1=O	1	-1.2	7	-14	96*	4
CC1(C)Cc2ccccc2-c2nnc(-c3ccc4ccccc4n3)n21	0	-1.3	10	·	·	·
Nc1nc2ccc(Oc3ccccc3)cc2s1	6	-0.4	16	10	32*	26
Cc1cccc(N2CCN(CC(=O)Nc3nccs3)CC2)c1C	-1	0.52	·	39*	1	·
Cc1ccc(C(=O)NCCNc2ccc(Cl)cc2[N+](=O)[O-])o1	7	-0.78	·	2	31*	·
CNC(=O)CSc1nc(N)c2c3c(sc2n1)CCC3	2	1.9	3	7	4	·
Cc1ccc(C2=[N+]([O-])C(C)(C)CC2)cc1	-2	-0.47	0	2	33*	·
Fc1ccc2nc3n(c2c1F)CCCCCC3	9	-0.83	5	1	40*	12
COc1cccc(OCCOCCN(C)CCO)c1	·	-0.1	6	2	-1	-5
CCCc1nnc(NC(=O)c2c(O)c3cccc4c3n(c2=O)CCC4)s1	·	·	4	·	·	10
Fc1ccc(COc2ccc(Br)cc2CNCc2ccncc2)cc1	-6	-0.7	·	103*	94*	·
O=C(C1CCN(C2CC(=O)N(Cc3ccccc3)C2=O)CC1)N1CCCCCC1 (stereo unspecified)	-2	0.73	1	32*	3	-5
O=C(CSc1nc2c(sc3ccccc32)c(=O)n1Cc1ccco1)NCC1CCCO1 (stereo unspecified)	2	-0.83	-3	6	32*	1
CC(O)c1c(OCc2ccccc2)ncnc1OCc1ccccc1 (stereo unspecified)	-8	0.74	·	4	20	66*
